Assay results from article PMC9099118 (Clinical and Translational Science, 2022).

What was measured:
[1] = Phase I safety: adverse events, Part A; assay type: in vivo, human; details: for Related AE / Total number of participants with at least one AE / Upper respiratory tract infection / Cough / Headache: n (%)
[2] = Phase I safety: laboratory tests; assay type: in vivo, human
Outline: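 Healthy volunteers in single- and multiple-ascending inhaled-dose cohorts, randomized against placebo and blinded to investigator and subject. All dosed subjects were analysed. Change from baseline was assessed in vital signs, 12-lead ECG, spirometry and laboratory tests. Lab monitoring for JAK-related toxicity covered reticulocyte counts, lymphocyte subsets and fasting lipids.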

[3] = assay type: in vivo, human
Outline: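 Open-label single-dose study in 12 healthy volunteers. Each inhaled 1 mg test compound, with 99mTc surface-associated with the powder and blended with lactose, from a capsule dry-powder inhaler (60 L/min at 4 kPa). 81mKr ventilation and 57Co transmission scans were taken before dosing. Counts were corrected for decay, background and attenuation. Lung deposition was expressed as % of emitted dose (sum of lung, oropharynx, mouthwash, stomach and exhalation filter counts). Device and capsule residue was expressed as % of loaded dose. PI (outer/inner ratio) and sC/P were normalized to 81mKr.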

rat model of asthma = details: inhalation dosing; cited from earlier work
[4] = Part B MAD, 15 mg b.i.d. (n = 6)

CN(CCC#N)C1CCN(C(=O)Cn2cc(NC(=O)c3cnn4cccnc34)c(-c3cc(Cl)ccc3OC(F)F)n2)CC1 [GDC‐0214]
AE leading to withdrawal from treatment ([1]; Part A SAD, 0.15 mg (n = 3)): 0 | Serious AE ([1]; Part A SAD, 0.15 mg (n = 3)): 0 | Total number of AEs ([1]; Part A SAD, 0.15 mg (n = 3)): 1 | Total number of deaths ([1]; Part A SAD, 0.15 mg (n = 3)): 0 | Total number of participants withdrawn from study due to an AE ([1]; Part A SAD, 0.15 mg (n = 3)): 0 | Related AE ([1]; Part A SAD, 0.15 mg (n = 3)): 0 | Total number of participants with at least one AE ([1]; Part A SAD, 0.15 mg (n = 3)): 1 (33.3%) | Upper respiratory tract infection ([1]; Part A SAD, 0.15 mg (n = 3)): 0 | AE leading to withdrawal from treatment ([1]; Part A SAD, 0.5 mg (n = 3)): 0 | Serious AE ([1]; Part A SAD, 0.5 mg (n = 3)): 0 | Total number of AEs ([1]; Part A SAD, 0.5 mg (n = 3)): 3 | Total number of deaths ([1]; Part A SAD, 0.5 mg (n = 3)): 0 | Total number of participants withdrawn from study due to an AE ([1]; Part A SAD, 0.5 mg (n = 3)): 0 | Related AE ([1]; Part A SAD, 0.5 mg (n = 3)): 0 | Total number of participants with at least one AE ([1]; Part A SAD, 0.5 mg (n = 3)): 2 (66.7%) | Upper respiratory tract infection ([1]; Part A SAD, 0.5 mg (n = 3)): 0 | AE leading to withdrawal from treatment ([1]; Part A SAD, 1.5 mg (n = 6)): 0 | Serious AE ([1]; Part A SAD, 1.5 mg (n = 6)): 0 | Total number of AEs ([1]; Part A SAD, 1.5 mg (n = 6)): 5 | Total number of deaths ([1]; Part A SAD, 1.5 mg (n = 6)): 0 | Total number of participants withdrawn from study due to an AE ([1]; Part A SAD, 1.5 mg (n = 6)): 0 | Related AE ([1]; Part A SAD, 1.5 mg (n = 6)): 1 (16.7%) | Total number of participants with at least one AE ([1]; Part A SAD, 1.5 mg (n = 6)): 3 (50.0%) | AE leading to withdrawal from treatment ([1]; Part A SAD, 5 mg (n = 6)): 0 | Serious AE ([1]; Part A SAD, 5 mg (n = 6)): 0 | Total number of AEs ([1]; Part A SAD, 5 mg (n = 6)): 2 | Total number of deaths ([1]; Part A SAD, 5 mg (n = 6)): 0 | Total number of participants withdrawn from study due to an AE ([1]; Part A SAD, 5 mg (n = 6)): 0 | Related AE ([1]; Part A SAD, 5 mg (n = 6)): 0 | Total number of participants with at least one AE ([1]; Part A SAD, 5 mg (n = 6)): 2 (33.3%) | Upper respiratory tract infection ([1]; Part A SAD, 5 mg (n = 6)): 0 | AE leading to withdrawal from treatment ([1]; Part A SAD, 15 mg (n = 6)): 0 | Serious AE ([1]; Part A SAD, 15 mg (n = 6)): 0 | Total number of AEs ([1]; Part A SAD, 15 mg (n = 6)): 4 | Total number of deaths ([1]; Part A SAD, 15 mg (n = 6)): 0 | Total number of participants withdrawn from study due to an AE ([1]; Part A SAD, 15 mg (n = 6)): 0 | Related AE ([1]; Part A SAD, 15 mg (n = 6)): 1 (16.7%) | Total number of participants with at least one AE ([1]; Part A SAD, 15 mg (n = 6)): 4 (66.7%) | Upper respiratory tract infection ([1]; Part A SAD, 15 mg (n = 6)): 0 | Total number of participants with at least one AE ([1]; Part B MAD, 1 mg q.d. 14 days (n = 6)): 6 (100%) | AE leading to withdrawal from treatment ([1]; Part B MAD, 1 mg q.d. (n = 6)): 0 | Related serious AE ([1]; Part B MAD, 1 mg q.d. (n = 6)): 0 | Serious AE ([1]; Part B MAD, 1 mg q.d. (n = 6)): 0 | Total number of AEs ([1]; Part B MAD, 1 mg q.d. (n = 6)): 6 | Total number of deaths ([1]; Part B MAD, 1 mg q.d. (n = 6)): 0 | Total number of participants withdrawn from study due to an AE ([1]; Part B MAD, 1 mg q.d. (n = 6)): 0 | Cough ([1]; Part B MAD, 1 mg q.d. (n = 6)): 0 | Headache ([1]; Part B MAD, 1 mg q.d. (n = 6)): 1 (16.7%) | Related AE ([1]; Part B MAD, 1 mg q.d. (n = 6)): 0 | Upper respiratory tract infection ([1]; Part B MAD, 1 mg q.d. (n = 6)): 2 (33.3%) | Total number of participants with at least one AE ([1]; Part B MAD, 3 mg q.d. 14 days (n = 6)): 4 (66.7%) | AE leading to withdrawal from treatment ([1]; Part B MAD, 3 mg q.d. (n = 6)): 0 | Related serious AE ([1]; Part B MAD, 3 mg q.d. (n = 6)): 0 | Serious AE ([1]; Part B MAD, 3 mg q.d. (n = 6)): 0 | Total number of AEs ([1]; Part B MAD, 3 mg q.d. (n = 6)): 11 | Total number of deaths ([1]; Part B MAD, 3 mg q.d. (n = 6)): 0 | Total number of participants withdrawn from study due to an AE ([1]; Part B MAD, 3 mg q.d. (n = 6)): 0 | Cough ([1]; Part B MAD, 3 mg q.d. (n = 6)): 1 (16.7%) | Headache ([1]; Part B MAD, 3 mg q.d. (n = 6)): 2 (33.3%) | Related AE ([1]; Part B MAD, 3 mg q.d. (n = 6)): 1 (16.7%) | Upper respiratory tract infection ([1]; Part B MAD, 3 mg q.d. (n = 6)): 3 (50.0%) | Total number of participants with at least one AE ([1]; Part B MAD, 10 mg q.d. 14 days (n = 6)): 6 (100%) | AE leading to withdrawal from treatment ([1]; Part B MAD, 10 mg q.d. (n = 6)): 0 | Related serious AE ([1]; Part B MAD, 10 mg q.d. (n = 6)): 0 | Serious AE ([1]; Part B MAD, 10 mg q.d. (n = 6)): 0 | Total number of AEs ([1]; Part B MAD, 10 mg q.d. (n = 6)): 13 | Total number of deaths ([1]; Part B MAD, 10 mg q.d. (n = 6)): 0 | Total number of participants withdrawn from study due to an AE ([1]; Part B MAD, 10 mg q.d. (n = 6)): 0 | Cough ([1]; Part B MAD, 10 mg q.d. (n = 6)): 0 | Headache ([1]; Part B MAD, 10 mg q.d. (n = 6)): 0 | Related AE ([1]; Part B MAD, 10 mg q.d. (n = 6)): 0 | Upper respiratory tract infection ([1]; Part B MAD, 10 mg q.d. (n = 6)): 2 (33.3%) | Total number of participants with at least one AE ([1]; Part B MAD, 15 mg b.i.d. 14 days (n = 6)): 4 (66.7%) | AE leading to withdrawal from treatment [1, 4]: 0 | Related serious AE [1, 4]: 0 | Serious AE [1, 4]: 0 | Total number of AEs [1, 4]: 8 | Total number of deaths [1, 4]: 0 | Total number of participants withdrawn from study due to an AE [1, 4]: 0 | Cough [1, 4]: 0 | Headache [1, 4]: 2 (33.3%) | Related AE [1, 4]: 0 | Upper respiratory tract infection [1, 4]: 0 | severity of adverse events ([1]; after single and multiple doses, all adverse events): mild or moderate | safety and tolerability ([1]; up to a single dose of 15 mg or multiple doses up to 15 mg b.i.d. for 14 days): safe and well tolerated | changes in laboratory parameters, ECGs, or vital signs ([2]; Parts A and B): no clinically relevant changes | changes in CD4T cells, CD8T cells, or B cells ([2]; compared to placebo, GDC-0214-treated cohorts): no significant changes | changes from baseline in levels of NK cells, reticulocytes, or low-density lipoprotein cholesterol ([2]; indicators of systemic effects of JAK1 inhibition): no significant changes | mean emitted dose ([3]; capsule emptying, of loaded dose, 1 mg capsule): approximately 81% | calculated mean dose deposited in the lungs ([3]; from a single capsule (1 mg)): approximately 0.41 mg | Regional airway deposition ratio, PI (penetration index) ([3]; normalized for 81mKr gas distribution, mean (CV%), listed as radiolabeled GDC‐0214): 0.76 (30.47%) | % Emitted dose, Exhaled ([3]; single inhaled 1 mg radiolabeled dose, after the breath-hold, mean): 0.74% | eosinophil recruitment (rat model of asthma): suppressed
